Most compounds without a hit are left out; they make up all but 1.8% or so of the library.
PPC-1+TRAIL kill: compounds killing PPC-1 cancer cells with TRAIL present (potentiator screen, no TRAIL-free arm); PPC-1 cells + TRAIL, ATPLite viability luminescence; cell killing (% activity), % at 4 µM or 5 µM; actives 0.41% (n = 220,000); AID 1443;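 active means cell killing above 50% in the first pass at 4 µM, then a duplicate retest at 5 µM averaging 50% or more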
STAT3 act-1: activators of IL-6 induced STAT3 signaling | AID 871 | actives 0.91% (n = 190,000) | U3A cells, IL-6 STAT3-luciferase reporter, luminescence; 100% = signal with IL-6 EC80 alone | activation (% of control), % at 5.6 µM;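 active means activation above the screen-wide mean of compound activation plus 3 SD, cut at about 130% in these data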
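Detection: reporter luminescence signal / Assay system: STAT1-lacking human U3A cells, STAT3 luciferase reporter / Incubation: compound pre-incubation 1 h before IL-6, then 6 h stimulation at 37 °C / Control set: IL-6-only high control / Read-out: % activation relative to IL-6 control / Probe or stimulus: Interleukin-6, 33 ng/mL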
STAT3 inh: inhibitors of IL-6 induced STAT3 signaling; U3A cells, IL-6 STAT3-luciferase reporter, luminescence; host cell line lacks STAT1; inhibition, % at 5.5 µM; actives 0.89% (n = 190,000); AID 862;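 active means inhibition above the mean inhibition across all screened compounds plus 3 SD, cut at about 44% in these data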
C8 TRAIL sens: caspase-8 TRAIL sensitization; NB7+C8 cells + TRAIL, ATPlite viability luminescence; inhibition (viability loss, TRAIL sensitization), % at 10 µM; actives 1% (n = 360,000); AID 624354;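 active means compounds causing at least 50% loss of cell viability in the single-dose screen, relative to plate controls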
STAT1 blocker: reduces IFN-gamma driven STAT1 reporter signal; NIH 3T3 STAT1-luciferase reporter, luminescence; inhibition, % at 5.5 µM; actives 0.35% (n = 200,000);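 active means inhibition above a set limit, the mean inhibition across all tested compounds plus 3 SD, cut at about 34% in these data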
STAT3 act-2: confirmation of STAT3 signaling activators; shares compounds with STAT3 act-1; U3A STAT3-luciferase reporter, IL-6 potentiation, luminescence; U3A cells lack STAT1; 100 means same as IL-6 alone; potentiation (% of control), % at 5.7 µM; actives 64% (n = 1,200);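 active means percent activation of the STAT3 luciferase reporter above a set limit taken from the earlier primary screen, cut at about 130% in these data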
NFkB act 2: counter-screen for STAT3 activators: NF-kappaB activation | shares compounds with STAT3 act-1 | human cells, NF-kappaB reporter activation | activation (% of control), % at 5.7 µM | actives 11% (n = 1,200) | AID 1309; in the data active means activation above about 120%;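 further: reporter induced by TNF-alpha stimulation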
STAT1 act STAT3c: counter-screen for STAT3 activators: STAT1 activation. actives 13% (n = 1,200). NIH 3T3 STAT1-luciferase reporter, IFN-gamma, luminescence. activation (% of control), % at 5.7 µM. shares compounds with STAT3 act-1;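 active means activation above the solvent-only control well mean plus 3 SD, set per screening run, cut at about 120% in these data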
Large screens that a line does not name were inactive (follow-up assays come after a bar, where shown).

CC(=O)NCCC(=O)N1CCc2c([nH]c3ccccc23)C1c1cccc(C)c1 (stereo not given)	STAT3 act-1 147 | STAT3 act-2 144 | NFkB act 2 inactive | STAT1 act STAT3c inactive
CCOc1ccccc1C1CC(=O)Nc2cc3c(cc21)OCO3 (stereo not given)	none
Nc1ccc(Cc2nc3cc4ccccc4cc3[nH]2)cc1	STAT3 act-1 136.1 (no result: C8 TRAIL sens) | STAT3 act-2 143.0 | NFkB act 2 inactive | STAT1 act STAT3c 130.4
Cc1cc(C)c2oc(-c3ccc(Cl)c(NC(=O)c4ccc(C#N)cc4F)c3)nc2c1	STAT3 act-1 173.2 | STAT3 act-2 165.2 | NFkB act 2 inactive | STAT1 act STAT3c inactive
Oc1ccc(N2CCN(c3ncnc4sc(-c5ccccc5)cc34)CC2)cc1	STAT3 act-1 159 | STAT3 act-2 inactive | NFkB act 2 inactive | STAT1 act STAT3c inactive
COc1ccc(-c2nn(-c3ccccc3)cc2/C=N/O)cc1OC	none (no result: PPC-1+TRAIL kill, STAT3 act-1, STAT3 inh, STAT1 blocker)
Cc1cccc(-c2nnc(C(C)Nc3cccc(C(=O)NC4CC4)c3)o2)c1 (stereo not given)	none (no result: PPC-1+TRAIL kill, STAT3 act-1, STAT3 inh, STAT1 blocker)
N#Cc1cccnc1N1CCN(C(=O)c2[nH]c(C(F)(F)F)nc2-c2ccccc2)CC1	none (no result: PPC-1+TRAIL kill, STAT3 act-1, STAT3 inh, STAT1 blocker)
CCn1cc(CN2CCc3c([nH]c4ccccc34)C2c2cccc(O)c2)c(C)n1 (stereo not given)	STAT3 act-1 142.3 | STAT3 act-2 139.8 | NFkB act 2 inactive | STAT1 act STAT3c inactive
Cc1cc(C(=O)N2CCC(C)(C(=O)NS(=O)(=O)C3CC3)C2)n(C(C)(C)C)n1 (stereo not given)	none (no result: PPC-1+TRAIL kill, STAT3 act-1, STAT3 inh, STAT1 blocker)
Cc1ccc(C)c(SCC(=O)OC/C(O)=C(\C#N)c2nc3ccccc3[nH]2)c1	STAT3 act-1 146 | STAT3 act-2 150 | NFkB act 2 inactive | STAT1 act STAT3c inactive
Cc1[nH]c2ccccc2c1/C=N/Nc1ccc(F)cc1F	STAT3 act-1 155 (no result: C8 TRAIL sens) | STAT3 act-2 142 | NFkB act 2 inactive | STAT1 act STAT3c 121
O=C1C(O)=C(O)C(=O)c2ccccc21	none (no result: PPC-1+TRAIL kill, STAT3 act-1, STAT3 inh, STAT1 blocker)
N#Cc1cc2cc3c(cc2nc1SCC(=O)N1CCOCC1)OCCO3	none (no result: PPC-1+TRAIL kill, STAT3 act-1, STAT3 inh, STAT1 blocker)
Cc1ccc(S(=O)(=O)NCCC(=O)N2CCCCCCC2)cc1	none (no result: PPC-1+TRAIL kill, STAT3 act-1, STAT3 inh, STAT1 blocker)
CCn1cc(C(=O)N2CCc3ccccc32)c(=O)c2cc(S(=O)(=O)N3CCOCC3)ccc21	STAT3 act-1 146 | STAT3 act-2 inactive | NFkB act 2 inactive | STAT1 act STAT3c inactive
O=C1c2ccccc2-c2n[nH]c3cccc1c23	none (no result: PPC-1+TRAIL kill, STAT3 act-1, STAT3 inh, STAT1 blocker)
CCOc1ccc(Nc2nc(C)cc(C)c2C#N)cc1	STAT3 act-1 140 | STAT3 act-2 inactive | NFkB act 2 inactive | STAT1 act STAT3c inactive
CCOc1ccccc1C1C2=C(COC2=O)Nc2cc3c(cc21)OCO3 (stereo not given)	STAT3 act-1 141.2 | STAT3 act-2 inactive | NFkB act 2 131.2 | STAT1 act STAT3c inactive
COc1ccc(/C=N/NC(=O)c2ccc3c(c2)OCCO3)cc1[N+](=O)[O-]	none
C#CCOc1ccc(C2C3=C(COC3=O)Nc3cc4c(cc32)OCO4)cc1OC (stereo not given)	STAT3 act-1 142.6 | STAT3 act-2 inactive | NFkB act 2 159.0 | STAT1 act STAT3c inactive
O=C(O)c1cc(-c2c[nH]c3ccccc23)nc2ccc3ccccc3c12	STAT3 act-1 142 | STAT3 act-2 163 | NFkB act 2 inactive | STAT1 act STAT3c inactive
COc1ccc(-c2noc(-c3ccccc3-c3ccccc3)n2)cc1	none
O=C(c1cc[n+]([O-])cc1)N1CCc2c([nH]c3ccccc23)C1c1ccccc1Cl (stereo not given)	STAT3 act-1 176 | STAT3 act-2 155 | NFkB act 2 inactive | STAT1 act STAT3c inactive
Cc1nn(-c2ccccc2)c2c1C(c1cccs1)C(C#N)=C(N)O2 (stereo not given)	STAT3 act-1 148 | STAT3 act-2 inactive | NFkB act 2 inactive | STAT1 act STAT3c inactive
Cc1c(CCC(=O)NCCCn2ccnc2)c(=O)oc2c(C)c3oc4c(c3cc12)CCCC4	none (no result: PPC-1+TRAIL kill, STAT3 act-1, STAT3 inh, STAT1 blocker)
Nc1ccc2oc(-c3cccc(Br)c3)nc2c1	none
Cn1c(=O)c(-c2cc(Br)ccc2N)nc2ccccc21	STAT3 act-1 164.3 | STAT3 act-2 155.0 | NFkB act 2 inactive | STAT1 act STAT3c inactive
CC(=O)NCCC(=O)N1CCc2c([nH]c3ccccc23)C1c1cccc(Cl)c1 (stereo not given)	STAT3 act-1 150 | STAT3 act-2 143 | NFkB act 2 inactive | STAT1 act STAT3c inactive
COc1ccccc1NC(=O)C1=C(C)NC(=O)NC1c1ccccc1[N+](=O)[O-] (stereo not given)	STAT3 act-1 143.6 | STAT3 act-2 138.1 | NFkB act 2 inactive | STAT1 act STAT3c inactive
CCOC(=O)[C@]12CCCC=C1N(CCC1=CCCCC1)C(=O)[C@H](CC(=O)NCc1ccc(OC)c(OC)c1)C2	none (no result: PPC-1+TRAIL kill, STAT3 act-1, STAT3 inh, STAT1 blocker)
O=C1OCC2=C1C(c1ccc(F)cc1)c1cc3c(cc1N2)OCO3 (stereo not given)	STAT3 act-1 136.2 | STAT3 act-2 inactive | NFkB act 2 153.3 | STAT1 act STAT3c inactive
Cc1ccc(-n2nc(C)cc2NC(=O)c2ccc(C)s2)cc1	STAT3 act-1 136 | STAT3 act-2 inactive | NFkB act 2 inactive | STAT1 act STAT3c inactive
CCCCn1c2ccccc2c2nnc(SCC(=O)NC3=NN=C(c4ccccc4)CS3)nc21	STAT3 act-1 136 (no result: C8 TRAIL sens) | STAT3 act-2 inactive | NFkB act 2 inactive | STAT1 act STAT3c inactive
C=CCSc1nnc(NC(=O)c2ccc3c(c2)OCCO3)s1	none (no result: PPC-1+TRAIL kill, STAT3 act-1, STAT3 inh, STAT1 blocker)
Cc1c(C(=O)Nc2nc3ccccc3[nH]2)oc2c(Cl)cccc12	STAT3 act-1 143 | STAT3 act-2 178 | NFkB act 2 121 | STAT1 act STAT3c 122
Cc1cnc(N)nc1-c1ccccc1	none (no result: PPC-1+TRAIL kill, STAT3 act-1, STAT3 inh, STAT1 blocker)
Cc1ccc(OCC(=O)Nc2sc3c(c2C#N)CC(C)(C)NC3(C)C)cc1	none
Cc1cc(C)c(NC(=O)CS(=O)CC(=O)NCC2CCCO2)c(C)c1 (stereo not given)	STAT3 act-1 140 | STAT3 act-2 inactive | NFkB act 2 inactive | STAT1 act STAT3c inactive
CC(=O)Nc1cc2ccccc2oc1=O	none
c1ccc(CSc2nnc(-c3cccnc3)o2)cc1	none
CCOC(=O)N1CCC(NC(=O)c2cc3c(-c4cccc(OC)c4)nn(C)c3s2)CC1	none
CN1N=C(C(=O)N2CCc3c([nH]c4ccccc34)C2c2ccccc2Cl)CCC1=O (stereo not given)	STAT3 act-1 156 | STAT3 act-2 178 | NFkB act 2 121 | STAT1 act STAT3c 123
Fc1cccc(/C=N/Nc2nccnc2Cl)c1	none (no result: PPC-1+TRAIL kill, STAT3 act-1, STAT3 inh, STAT1 blocker)
O=C1Cc2ccccc2C(=O)N1CCc1ccccc1	STAT3 act-1 155 | STAT3 act-2 136 | NFkB act 2 inactive | STAT1 act STAT3c inactive

Screening data: PubChem BioAssay, several laboratories
